The results in this text go back to ChEMBL document CHEMBL1127338, “Synthesis and antifungal activity of 1,3,2-benzodithiazole S-oxides” (J Med Chem, 1994).

≈ marks a conversion by molar mass, not a printed value. A value given as a limit tells only on which side of the number the result lay.

Data set [1] has as its system Candida albicans. The experiment in a line: Antifungal activity against Candida albicans CCH442 strain. Format: functional. The essentials: (§1)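 MIC determined by microtiter broth dilution in yeast nitrogen base with 0.05% glucose. Inoculum came from an overnight plate culture, at a final 5×10^4 cfu/mL. Plates were incubated at 35 °C for 24-48 h. MIC was taken as the lowest drug concentration completely inhibiting visible growth. 10231, 442 and 579A are clinical isolates; 38247 is a nonclinical amphotericin-resistant strain.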

Data set [2] deals with Candida albicans. The experiment in a line: Antifungal activity against Candida albicans 579A strain. Format: functional. The essentials: as §1
In data set [3] the test system is Candida albicans. Kind of data set: Antifungal activity against Candida albicans 38247 strain. Format: functional. The essentials: as §1
For data set [4], the system named is Candida albicans. The experiment in a line: Antifungal activity against Candida albicans 10231 strain. Format: functional. The essentials: as §1
Data set [5] relates to Rattus norvegicus. Kind of data set: % of the total radioactive dose of compound present in the 0-24 hour urine after a single 5 mg/kg dose administered intravenously in rats. The following applies: in vivo, iv. The class given is ADME, organism-based. The arrangement: dose 5 mg/kg, route intravenous. The procedure, abridged:
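14C-benzylic-labelled compound mixed with unlabelled material, given once iv at 5 mg/kg (~15 μCi per rat) as a 5 mg/mL solution in ethanol/propylene glycol/saline (20:35:45). Urine and feces collected daily for 3 days from two rats. Duplicate urine aliquots counted by liquid scintillation with quench correction. Fecal homogenates oxidized to 14CO2 before counting.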

The subject of data set [6] is Rattus norvegicus. The experiment in a line: plasma concentration of total radio activity 30 minutes after intravenous administration in rats. Format: ADME, organism-based. The note with it: in vivo, 0.5 h. The essentials: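 Rats given a single 5 mg/kg iv dose of 14C-labelled compound (~15 μCi each) in ethanol/propylene glycol/saline (20:35:45). At 30 min, one male and two female rats were anesthetized with CO2 and bled by cardiac puncture. Plasma was separated from heparinized blood by centrifugation at 4 °C for 15 min. Duplicate aliquots were counted by liquid scintillation with quench correction.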

For orientation: MIC means the least concentration at which growth counts as inhibited. A lower MIC goes with inhibition by little substance.

As to `CCC(CC)N1Sc2ccccc2[S+]1[O-]` (stereo not drawn), the MIC in data set [1] was 100 µg/mL (≈ 414 µM); in data set [2], 100 µg/mL (≈ 414 µM); in data set [3] it was 50 µg/mL (≈ 207 µM); in data set [4], 100 µg/mL (≈ 414 µM).
With `[O-][S+](c1ccccc1)N(Cc1ccccc1)Sc1ccccc1` (stereo not drawn), the MIC is above 100 µg/mL in data set [1], above 100 µg/mL in data set [2], 50 µg/mL (≈ 147 µM) in data set [3] and above 100 µg/mL in data set [4].
As for `[O-][S+]1c2ccccc2SN1Cc1c(F)cccc1F` (stereo not drawn), the MIC in data set [1] was 1.56 µg/mL (≈ 5.25 µM); in data set [2] it was 0.78 µg/mL (≈ 2.62 µM); in data set [3], 1.56 µg/mL (≈ 5.25 µM); in data set [4], 0.78 µg/mL (≈ 2.62 µM).
For the compound `[O-][S+]1c2ccccc2SN1Cc1ccc(F)c(F)c1` (stereo not drawn), the MIC in data set [1] was 1.56 µg/mL (≈ 5.25 µM); in data set [2] it was 1.56 µg/mL (≈ 5.25 µM); in data set [3], 3.12 µg/mL (≈ 10.5 µM); in data set [4], 1.56 µg/mL (≈ 5.25 µM).
As for `[O-][S+]1c2ccc(F)cc2SN1Cc1ccccc1` (stereo not drawn), the MIC turned out to be 0.78 µg/mL (≈ 2.79 µM) in data set [1], 0.78 µg/mL (≈ 2.79 µM) in data set [2], 1.56 µg/mL (≈ 5.58 µM) in data set [3] and 0.78 µg/mL (≈ 2.79 µM) in data set [4].
In the case of `Cc1cccc2c1[S+]([O-])N(Cc1ccccc1)S2` (stereo not drawn), the MIC was determined as 1.56 µg/mL (≈ 5.66 µM) in data set [1], 0.78 µg/mL (≈ 2.83 µM) in data set [2], 1.56 µg/mL (≈ 5.66 µM) in data set [3] and 0.78 µg/mL (≈ 2.83 µM) in data set [4].
Turning to `CC(C)(C)CCN1Sc2ccccc2[S+]1[O-]` (stereo not drawn), the MIC in data set [1] was determined as 1.56 µg/mL (≈ 6.11 µM); in data set [2], 3.12 µg/mL (≈ 12.2 µM); in data set [4], 1.56 µg/mL (≈ 6.11 µM).
With `Cc1ccc(C)c2c1SN(Cc1ccccc1)[S+]2[O-]` (stereo not drawn), the MIC came to 3.12 µg/mL (≈ 10.8 µM) in data set [1], 3.12 µg/mL (≈ 10.8 µM) in data set [2], 25 µg/mL (≈ 86.4 µM) in data set [3] and 1.56 µg/mL (≈ 5.39 µM) in data set [4].
`CCCCCCCCCCCCCCCCN1Sc2ccccc2[S+]1[O-]` (stereo not drawn): the MIC in data set [1], in data set [2], in data set [3] and in data set [4] was above 100 µg/mL each time.
Take `CCCCCCCC/C=C/CCCCCCCCN1Sc2ccccc2[S+]1[O-]` (stereo not drawn): the MIC in data set [1] is above 100 µg/mL; in data set [2], 100 µg/mL (≈ 237 µM); in data set [3], above 100 µg/mL; in data set [4], 100 µg/mL (≈ 237 µM).
On to `c1ccc(CN2Sc3ccccc3S2)cc1`, for which the MIC turned out to be 12.5 µg/mL (≈ 50.9 µM) in data set [1], 6.25 µg/mL (≈ 25.5 µM) in data set [2], 25 µg/mL (≈ 102 µM) in data set [3] and 6.25 µg/mL (≈ 25.5 µM) in data set [4].
`[O-][S+]1c2ccccc2SN1Cc1ccccc1` (stereo not drawn): the Excretion in data set [5] worked out at 88%. Further, the Plasma concentration in data set [6] was determined as 4.6 ug equiv ml-1.
As for `[O-][S+]1c2ccccc2SN1c1ccc2c(c1)OCO2` (stereo not drawn), the MIC in data set [1] turned out to be 25 µg/mL (≈ 85.8 µM); in data set [2], 25 µg/mL (≈ 85.8 µM); in data set [3], 25 µg/mL (≈ 85.8 µM); in data set [4], 12.5 µg/mL (≈ 42.9 µM).
As to `[O-][S+]1c2c(F)c(F)c(F)c(F)c2SN1Cc1ccccc1` (stereo not drawn), the MIC in data set [1] came out at 12.5 µg/mL (≈ 37.5 µM); in data set [2] it was 6.25 µg/mL (≈ 18.8 µM); in data set [3], 12.5 µg/mL (≈ 37.5 µM); in data set [4], 6.25 µg/mL (≈ 18.8 µM).
As for `COCC(Cc1ccccc1)N1Sc2ccccc2[S+]1[O-]` (stereo not drawn), the MIC in data set [1], in data set [2], in data set [3] and in data set [4] was 3.12 µg/mL (≈ 9.77 µM) throughout.
On to `CCCN1Sc2ccccc2S1`, for which the MIC stood at 12.5 µg/mL (≈ 63.3 µM) in data set [1], 3.12 µg/mL (≈ 15.8 µM) in data set [2], 25 µg/mL (≈ 127 µM) in data set [3] and 3.12 µg/mL (≈ 15.8 µM) in data set [4].
In the case of `[O-][S+]1c2c(F)c(F)c(N3CCOCC3)c(F)c2SN1Cc1ccccc1` (stereo not drawn), the MIC came to 50 µg/mL (≈ 125 µM) in data set [1], 25 µg/mL (≈ 62.4 µM) in data set [2], 12.5 µg/mL (≈ 31.2 µM) in data set [3] and 50 µg/mL (≈ 125 µM) in data set [4].
On to `c1ccc2c(c1)SN(C1CC1)S2`, for which the MIC amounted to 50 µg/mL (≈ 256 µM) in data set [1], 25 µg/mL (≈ 128 µM) in data set [2], 50 µg/mL (≈ 256 µM) in data set [3] and 25 µg/mL (≈ 128 µM) in data set [4].
Consider `CC(c1ccccc1)N1Sc2ccccc2[S+]1[O-]` (stereo not drawn), for which the MIC in data set [1] was determined as 1.56 µg/mL (≈ 5.66 µM); in data set [2] it was 1.56 µg/mL (≈ 5.66 µM); in data set [3], 3.12 µg/mL (≈ 11.3 µM); in data set [4], 1.56 µg/mL (≈ 5.66 µM).
As to `[O-][S+]1c2ccccc2SN1C12CC3CC(CC(C3)C1)C2` (stereo not drawn), the MIC was 25 µg/mL (≈ 81.8 µM) in data set [1], 12.5 µg/mL (≈ 40.9 µM) in data set [2], 50 µg/mL (≈ 164 µM) in data set [3] and 6.25 µg/mL (≈ 20.5 µM) in data set [4].
With `[O-][S+]1c2ccccc2SN1C(c1ccccc1)c1ccccc1` (stereo not drawn), the MIC in data set [1] stood at 12.5 µg/mL (≈ 37 µM); in data set [2], 6.25 µg/mL (≈ 18.5 µM); in data set [3], 25 µg/mL (≈ 74.1 µM); in data set [4], 25 µg/mL (≈ 74.1 µM).
For `COc1cc(CN2Sc3ccccc3[S+]2[O-])cc(OC)c1OC` (stereo not drawn), the MIC in data set [1] is 12.5 µg/mL (≈ 35.6 µM); in data set [2], 12.5 µg/mL (≈ 35.6 µM); in data set [3], 3.12 µg/mL (≈ 8.88 µM); in data set [4] it was 12.5 µg/mL (≈ 35.6 µM).
For the compound `[O-][S+]1c2ccccc2SN1CC1CCCCC1` (stereo not drawn), the MIC in data set [1] came out at 1.56 µg/mL (≈ 5.83 µM); in data set [2], 1.56 µg/mL (≈ 5.83 µM); in data set [3], 3.12 µg/mL (≈ 11.7 µM); in data set [4], 1.56 µg/mL (≈ 5.83 µM).
As for `[O-][S+]1c2ccccc2SN1Cc1ccc2ccccc2c1` (stereo not drawn), the MIC in data set [1] was 6.25 µg/mL (≈ 20.1 µM); in data set [2], 3.12 µg/mL (≈ 10 µM); in data set [3], 12.5 µg/mL (≈ 40.1 µM); in data set [4], 3.12 µg/mL (≈ 10 µM).
For the compound `COc1ccc2c(c1)SN(Cc1ccccc1)[S+]2[O-]` (stereo not drawn), the MIC in data set [1] is 0.78 µg/mL (≈ 2.68 µM); in data set [2], 0.78 µg/mL (≈ 2.68 µM); in data set [3], 3.12 µg/mL (≈ 10.7 µM); in data set [4], 0.78 µg/mL (≈ 2.68 µM).
Take `Cc1cccc2c1SN(Cc1ccccc1)[S+]2[O-]` (stereo not drawn): the MIC in data set [1] was determined as 25 µg/mL (≈ 90.8 µM); in data set [2], 12.5 µg/mL (≈ 45.4 µM); in data set [3], 25 µg/mL (≈ 90.8 µM); in data set [4] it was 12.5 µg/mL (≈ 45.4 µM).
With `[O-][S+]1c2ccccc2SN1CCc1ccncc1` (stereo not drawn), the MIC in data set [1], in data set [2], in data set [3] and in data set [4] was 100 µg/mL (≈ 362 µM) throughout.
For `[O-][S+]1c2ccccc2SN1c1ccc(F)c(F)c1` (stereo not drawn), the MIC in data set [1] was found to be 25 µg/mL (≈ 88.2 µM); in data set [2] it was 100 µg/mL (≈ 353 µM); in data set [3], 25 µg/mL (≈ 88.2 µM); in data set [4] it was 25 µg/mL (≈ 88.2 µM).
With `C[C@@H]1[C@H](O)[C@@H](C)/C=C/C=C/C=C/C=C/C=C/C=C/C=C/[C@H](O[C@@H]2O[C@H](C)[C@@H](O)[C@H](N)[C@@H]2O)C[C@@H]2O[C@](O)(C[C@@H](O)C[C@@H](O)[C@H](O)CC[C@@H](O)C[C@@H](O)CC(=O)O[C@H]1C)C[C@H](O)[C@H]2C(=O)O` [AMPHOTERICIN B], the MIC in data set [1] is 0.78 µg/mL (≈ 0.844 µM); in data set [2], 1.56 µg/mL (≈ 1.69 µM); in data set [3] it was 25 µg/mL (≈ 27.1 µM); in data set [4] it was 1.56 µg/mL (≈ 1.69 µM).
